Source: PubChem BioAssay (several laboratories)
APJ antag = blocks the human apelin receptor APJ | AID 2521 | hit rate 0.32% among 330,000 | inhibition, % at 20 µM | CHO-K1 APJ beta-arrestin complementation, luminescence;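 active = inhibition above about 40% at 20 µM, limit read from the data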;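 also: cells challenged with 10 nM apelin-13 agonist together with compound; plate controls were apelin-13 plus DMSO wells for no effect and DMSO wells lacking apelin-13 for full effect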
CXCR6 block = CXCR6 (human) receptor inhibition; CHO-K1 PathHunter CXCR6 beta-arrestin, luminescence; AID 602244; hit rate 0.36% among 360,000; inhibition, % at 20 µM; in the data active = inhibition above about 34%, passing the limit was not always enough;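 also: antagonist mode with CXCL16 agonist at 10 nM final; 0% = 10 nM CXCL16 with DMSO and 100% = unstimulated wells without agonist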
Target sequence (O00574 whole entry, looked up): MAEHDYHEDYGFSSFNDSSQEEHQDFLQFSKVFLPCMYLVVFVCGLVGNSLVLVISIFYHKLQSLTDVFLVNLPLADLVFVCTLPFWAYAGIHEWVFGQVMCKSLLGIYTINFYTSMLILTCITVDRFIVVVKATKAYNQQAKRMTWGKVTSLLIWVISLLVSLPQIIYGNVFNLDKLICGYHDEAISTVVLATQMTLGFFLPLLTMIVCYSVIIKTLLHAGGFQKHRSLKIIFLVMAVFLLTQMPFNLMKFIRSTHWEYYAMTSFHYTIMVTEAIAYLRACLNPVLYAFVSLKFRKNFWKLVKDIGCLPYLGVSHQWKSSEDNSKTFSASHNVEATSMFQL
EBI2 block = EBI2 (human) antagonism. P32249. inhibition, % at 5 µM. hit rate 0.81% among 360,000. EBI2 beta-arrestin recruitment, luminescence, 7a,25-OHC stimulated; in the data active = inhibition above about 38%;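 also: enzyme fragment complementation signal reports receptor beta-arrestin coupling in cells; 0% = agonist plus DMSO wells and 100% = wells without agonist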
APJ ag = APJ receptor agonism; P35414; CHO-K1 APJ PathHunter beta-arrestin, luminescence; 0% DMSO wells, 100% apelin; activation, % at 20 µM; hit rate 0.11% among 330,000;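 active = activation more than six SD over the plate average, tested at 20 µM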;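 also: 0% = DMSO alone and 100% = apelin-13 at 10 nM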
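Test system: CHO-K1 APJ beta-arrestin complementation cell line | Compound: Single test compound dose, 20 µM final, 1% DMSO | Incubation: Compound 90 min 25 °C, reagent 1 h | Measured by: beta-gal luminescence | Read-out basis: APJ–arrestin association signal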
HTR2A ag = activates the mouse 5-HT2A serotonin receptor. P35363. CHO-K1 mHTR2A beta-arrestin complementation, luminescence; percent of 30 µM serotonin response. activation, % at 7.6 µM. hit rate 0.66% among 360,000;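 active = activation above a run cutoff, the mean activation of all tested compounds plus 3 SD, cut at about 14% in these data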;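 also: 0% = plate median of compound wells and 100% = 30 µM serotonin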
CCR6 antagonist = CCR6 (human) receptor antagonism; P51684; CHO-K1 CCR6 PathHunter beta-arrestin, luminescence, CCL20-stimulated; inhibition, % at 20 µM; hit rate 0.49% among 340,000; AID 493098;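 active = compounds whose inhibition of the agonist-driven luminescence signal at 20 µM reaches about 50%, limit read from the data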;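 also: cells stimulated with CCL20 at 14 nM final; plate controls were DMSO with CCL20 for no effect and DMSO without agonist for full effect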
APJ antag conf = confirmation of human APJ apelin receptor antagonists; shares compounds with APJ antag; APJ beta-arrestin recruitment, luminescence, antagonist mode; inhibition, % at 20 µM; hit rate 66% among 950; AID 2766; in the data active = inhibition above about 50%
Active calls of the source: *. This is a sample that favours compounds with a hit; in the whole collection about 2.2% have one here.

For c1ccc(NNC2=NCCS2)cc1 the results were APJ antag 46.0*, CXCR6 block 33.9, EBI2 block 38.7, APJ ag -11.7, HTR2A ag 1.3, CCR6 antagonist 41.1 and APJ antag conf 43.2.
For O=C1N/C(=C\c2ccccc2)C(O)=C1C=NCc1ccccc1 the results were APJ antag 45.4*, CXCR6 block -2.0, EBI2 block -1.4, APJ ag 0.3, HTR2A ag -0.4, CCR6 antagonist 13.0 and APJ antag conf 10.1.
C[C@H]1[C@@H](Cc2cc(Cl)cc(Cl)c2)N(c2ccccc2)c2ccccc2CN1Cc1ccccc1 was read as EBI2 block 1.0 and HTR2A ag 5.3.
`O=[N+]([O-])c1ccc(N=Nc2ncc[nH]2)cc1` gave APJ antag 41.1*, CXCR6 block 51.6*, EBI2 block 31.3, APJ ag -8.2, HTR2A ag -8.3, CCR6 antagonist 67.8* and APJ antag conf 88.4*.
For Cc1ccc(N=C2C(=O)Nc3c(C)cccc32)cc1 the results were APJ antag 42.6*, CXCR6 block 18.1, EBI2 block 11.4, APJ ag -8.9, HTR2A ag 0.7, CCR6 antagonist 58.2* and APJ antag conf 94.7*.
`O=C1C2C3C=CC(C3)C2C(=O)N1/N=C/c1cc(Br)cc([N+](=O)[O-])c1O` (centres undefined) gave APJ antag 42.0*, CXCR6 block 36.8, EBI2 block 10.6, APJ ag -5.2, HTR2A ag -3.4, CCR6 antagonist 54.3* and APJ antag conf 52.3*.
`O=C(NC(=O)c1ccccc1)OCC(F)(F)F` gave APJ antag 2.0, CXCR6 block -4.6, EBI2 block 7.8, APJ ag -5.3, HTR2A ag -0.7 and CCR6 antagonist 4.2.
Screening Cc1cc(C)c(OCC(=O)OCC(=O)NCc2ccco2)c(C)c1 returned CXCR6 block 5.7, EBI2 block -5.5 and HTR2A ag 1.9.
COC(=O)C1NN=C(C(=O)c2ccc(Cl)cc2)C1c1ccc(OC)cc1 (centres undefined) was read as APJ antag 64.9*, CXCR6 block 26.9, EBI2 block 11.9, APJ ag -10.0, HTR2A ag -6.3, CCR6 antagonist 58.5* and APJ antag conf 81.5*.
Screening CC(C)c1ccc(/C=C/C(=O)N2CCCCCC2)cc1 returned APJ antag 0.3, CXCR6 block 3.4, EBI2 block 35.7, APJ ag -4.2, HTR2A ag 0.0 and CCR6 antagonist 11.5.
CCOC(=O)C1=CCC(c2cccn2C(=O)OC(C)(C)C)N(S(=O)(=O)c2ccc(C)cc2)C1 (centres undefined) was read as CXCR6 block 7.0, EBI2 block 6.4 and HTR2A ag -3.3.
Brc1ccc(N=Nc2ccc3ccccc3n2)cc1 was read as APJ antag 49.0*, CXCR6 block 15.5, EBI2 block 43.1, APJ ag -13.5, HTR2A ag -1.5, CCR6 antagonist 31.2 and APJ antag conf 53.6*.
O=C(Cc1ccc(F)cc1)OCC(=O)c1cc2ccccc2o1 was read as APJ antag 76.8*, CXCR6 block 10.9, EBI2 block -5.0, APJ ag -12.2, HTR2A ag -5.2, CCR6 antagonist 88.6* and APJ antag conf 89.9*.
Screening c1cncc(-c2nc(-c3ccco3)cs2)c1 returned APJ antag 47.0*, CXCR6 block 19.0, EBI2 block 1.0, APJ ag -6.2, HTR2A ag 5.7, CCR6 antagonist 27.7 and APJ antag conf 17.8.
O=S(=O)(Nc1cccc2cccnc12)c1ccc(S(=O)(=O)N2CCCC2)cc1 was read as APJ antag 67.7*, CXCR6 block 33.7, EBI2 block 12.5, APJ ag -17.3, HTR2A ag -16.0, CCR6 antagonist 44.8 and APJ antag conf 47.6.
For COC(=O)c1cc(=O)n(CCc2ccccc2)c(=Nc2ccc(F)cc2)s1 the results were APJ antag 12.5, CXCR6 block 10.1, EBI2 block 36.2, APJ ag -2.5, HTR2A ag 11.6 and CCR6 antagonist 26.0.
For Cc1ccc(C)c(-c2cc(C(=O)NNC(=S)NCC(C)C)c3ccccc3n2)c1 the results were APJ antag 44.7*, CXCR6 block 3.0, EBI2 block 4.5, APJ ag -6.5, HTR2A ag -3.4, CCR6 antagonist 35.2 and APJ antag conf 27.9.
For O=C(Nc1nc2c(s1)COc1ccccc1-2)c1cccs1 the results were APJ antag 27.1, CXCR6 block 4.9, EBI2 block 4.5, APJ ag -8.7, HTR2A ag -5.1 and CCR6 antagonist 22.1.
Screening Cc1ccc(N=C2C(=O)Nc3ccc(Br)cc32)cc1 returned APJ antag 68.5*, CXCR6 block 36.2, EBI2 block 17.1, APJ ag -15.6, HTR2A ag 6.7, CCR6 antagonist 54.4* and APJ antag conf 155.9*.
Screening CCOC(=O)Cn1ncc2c(=O)oc3ccccc3c21 returned APJ antag 9.4, CXCR6 block 5.2, EBI2 block -1.0, APJ ag -5.9, HTR2A ag 0.1 and CCR6 antagonist 7.1.
Screening Cc1ccc(-c2cc3nc(-c4ccccc4)cc(N)n3n2)cc1 returned APJ antag 2.4, CXCR6 block 2.4, EBI2 block 1.6, APJ ag -1.4, HTR2A ag 6.2 and CCR6 antagonist -8.7.
For CCOC(=O)C1=C(c2ccccc2)Nc2ncnn2C1c1ccc(C(=O)O)cc1 (centres undefined) the results were APJ antag 9.0, CXCR6 block -7.7, EBI2 block 3.6, APJ ag 4.9, HTR2A ag -0.3 and CCR6 antagonist 3.9.
Screening ON1C(c2ccc(Cl)cc2Cl)N(O)[C@H]2CCCC[C@H]21 (some centres undefined) returned APJ antag 55.2*, CXCR6 block 8.4, EBI2 block -4.9, APJ ag -9.3, HTR2A ag 1.3, CCR6 antagonist 79.9* and APJ antag conf 85.4*.
Screening COc1cc(NS(=O)(=O)c2ccc(NC(=S)NC(=O)C3CCCC3)cc2)nc(OC)n1 returned APJ antag 50.3*, CXCR6 block 5.2, EBI2 block -3.3, APJ ag -1.9, HTR2A ag -6.2, CCR6 antagonist -3.2 and APJ antag conf 87.3*.
Screening CSCCC(C(=O)NC(C)(C)C)n1c(-c2ccc(C)cc2)nc2ccccc21 (centres undefined) returned EBI2 block 2.6 and HTR2A ag -8.2.
C1=C(CCNCC2CC2)CCCC1 was read as APJ antag 41.4*, CXCR6 block 2.2, EBI2 block 0.0, APJ ag 0.3, HTR2A ag -4.0, CCR6 antagonist -9.6 and APJ antag conf 31.7.
Screening CCSc1nnc(NC(=O)c2ccccn2)s1 returned APJ antag 43.6*, CXCR6 block 24.4, EBI2 block 8.2, APJ ag -6.2, HTR2A ag 6.1, CCR6 antagonist 36.9 and APJ antag conf 60.0*.
`O=C1NC[C@H](CCCCN2C[C@H](Cc3ccccc3)N(CCC3CCCCC3)C(=O)C2=O)N(Cc2ccccc2)C1=O` gave CXCR6 block 4.6, EBI2 block 0.4 and HTR2A ag -4.2.
